The results in this text go back to ChEMBL document CHEMBL1126777, “Mono- and bis(aminomethyl)phenylacetic acid esters as short-acting antiarrhythmic agents. 2” (J Med Chem, 1993).

Data set [1] is filed under the species Cavia porcellus. Nature of the data set: Dose required to convert acetylstrophanthidin-induced arrhythmia in guinea pig right atria to normal sinus rhythm (number of tissues converted to NSR/number of tissues tested=3/5). Type of data set: functional.
The nature of data set [2]: In vitro determination of human blood elimination half-life. Type of data set: ADME. The note with it: whole blood.
Data set [3] is filed under the species Cavia porcellus. Nature of the data set: Dose required to convert acetylstrophanthidin-induced arrhythmia in guinea pig right atria to normal sinus rhythm (number of tissues converted to NSR/number of tissues tested=1/4). It counts as functional.
For data set [4], the species on record is Cavia porcellus. Description: Dose required to convert acetylstrophanthidin-induced arrhythmia in guinea pig right atria to normal sinus rhythm (number of tissues converted to NSR/number of tissues tested=5/5). Type of data set: functional.
Data set [5] is filed under the species Cavia porcellus. Nature of the data set: Dose required to convert acetylstrophanthidin-induced arrhythmia in guinea pig right atria to normal sinus rhythm (number of tissues converted to NSR/number of tissues tested=4/4). It counts as functional.
The species entered for data set [6] is Cavia porcellus. Description: Dose required to convert acetylstrophanthidin-induced arrhythmia in guinea pig right atria to normal sinus rhythm (number of tissues converted to NSR/number of tissues tested=6/6). Type of data set: functional.
Data set [7] in a line: Distribution coefficient was determined. Type of data set: physicochemical. Conditions: octanol/water. An outline of the steps: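 Octanol and 0.1 M phosphate buffer at pH 7.4 were pre-saturated with each other by shaking for 16 h. About 5 mg of compound was dissolved in 10 mL buffer. A 5-mL portion was shaken with 5 mL octanol and centrifuged for 5 min. Absorbance of the aqueous phase at 280 nm was read before and after partitioning, diluted to 0.4–0.9. DC = (initial − final)/final, each × dilution factor; mean of two determinations.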

Data set [8] is described as follows: In vitro determination of human blood elimination half-life; not determined because more than 90% of the drug was metabolized in min. Type of data set: ADME. Conditions: whole blood.
The species entered for data set [9] is Cavia porcellus. Nature of the data set: Dose required to convert acetylstrophanthidin-induced arrhythmia in guinea pig right atria to normal sinus rhythm (number of tissues converted to NSR/number of tissues tested=3/3). Type of data set: functional.
Data set [10] is filed under the species Cavia porcellus. Nature of the data set: Dose required to convert acetylstrophanthidin-induced arrhythmia in guinea pig right atria to normal sinus rhythm (number of tissues converted to NSR/number of tissues tested=1/3). It counts as functional.
The test system of data set [11] is Canis familiaris. Nature of the data set: In vivo determination of antiarrhythmic activity as the dose required for the production of 50% normal sinus beats in ouabain dog. It counts as functional. The note with it: Canis lupus familiaris, Heart. A digest of the protocol:
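Dogs with ouabain-induced arrhythmia received the agent by intravenous infusion at 500 µg/kg/min. ED50 is the cumulative administered dose (mg/kg) at which 50% of beats were normal sinus beats; number of animals given.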

The subject of data set [12] is Canis familiaris. Nature of the data set: In vivo determination of antiarrhythmic activity as the dose required for the production of 80% normal sinus beats in Harris dog. Type of data set: functional. The note with it: Canis lupus familiaris, Heart. An outline of the steps: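 Harris dog arrhythmia model with intravenous infusion at 150, 225 or 300 µg/kg/min depending on agent. Effective dose is the cumulative administered dose (mg/kg) giving 80% normal sinus beats; number of animals given.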

Data set [13] is filed under the species Cavia porcellus. Nature of the data set: Dose required to convert acetylstrophanthidin-induced arrhythmia in guinea pig right atria to normal sinus rhythm (number of tissues converted to NSR/number of tissues tested=2/4). Type of data set: functional.
The species named for data set [14] is Cavia porcellus. Description: Dose required to convert acetylstrophanthidin-induced arrhythmia in guinea pig right atria to normal sinus rhythm (number of tissues converted to NSR/number of tissues tested=3/4). Type of data set: functional.
Data set [15] is filed under the species Cavia porcellus. Nature of the data set: Dose required to convert acetylstrophanthidin-induced arrhythmia in guinea pig right atria to normal sinus rhythm (number of tissues converted to NSR/number of tissues tested=8/8). Type of data set: functional.

As to `O=C(Cc1cc(CN2CCCC2)c(O)c(CN2CCCC2)c1)OCCN1C(=O)c2ccccc2C1=O`, the ED in the data set listed under Cavia porcellus [1] was 23.3 µg/mL. Moreover, the half-life in data set [2] is 3.8 min.

`O=C(Cc1cc(CN2CCCC2)c(O)c(CN2CCCC2)c1)OCC1CCCO1` (configuration not stated) showed an ED in the data set listed under Cavia porcellus [3] of 40 µg/mL. In addition, the half-life in data set [2] stood at 3.5 min.

`O=C(Cc1cc(CN2CCCC2)c(O)c(CN2CCCC2)c1)OCc1ccco1` displayed an ED in the data set filed under Cavia porcellus [4] of 29.4 µg/mL. The half-life in data set [2] amounted to 2.5 min.

As for `O=C(Cc1cc(CN2CCCC2)c(O)c(CN2CCCC2)c1)OCc1ccc([N+](=O)[O-])cc1`, the ED in the data set filed under Cavia porcellus [5] amounted to 5.2 µg/mL. The compound further came in with a half-life in data set [2] of 6.2 min.

For the compound `O=C(Cc1cc(CN2CCCC2)c(O)c(CN2CCCC2)c1)OCCOc1ccccc1`, the ED in the data set filed under Cavia porcellus [5] was determined as 16.2 µg/mL. The compound also yielded a half-life in data set [2] of 2.5 min.

For the compound `O=C(Cc1cc(CN2CCCC2)c(O)c(CN2CCCC2)c1)OCc1ccoc1`, the ED in the data set listed under Cavia porcellus [6] was found to be 27.5 µg/mL. Besides, the half-life in data set [2] was determined as 10.1 min.

Compound `CN1CCN(Cc2cc(CC(=O)OCC3COc4ccccc4O3)ccc2O)CC1` (configuration not stated) registered a DC in [7] of 24. Moreover, in the data set filed under Cavia porcellus [5], the ED was 2.5 µg/mL.

Regarding `O=C(Cc1ccc(O)c(CN2CCN(CC(=O)N3CCCC3)CC2)c1)OCC1COc2ccccc2O1` (configuration not stated), the DC in data set [7] came to 7.1. For the same compound, the ED in the data set filed under Cavia porcellus [5] was 22.5 µg/mL. In [2], the half-life is < 1 min.

Turning to `O=C(Cc1ccc(O)c(CN2CCCC2)c1)OCC1COc2ccccc2O1` (configuration not stated), the half-life in [8] is < 1 min. The same compound registered a DC in data set [7] of 36.3. For the same compound, the ED in the data set filed under Cavia porcellus [5] turned out to be 1.2 µg/mL.

`O=C(Cc1cc(CN2CCCC2)c(O)c(CN2CCCC2)c1)OCCc1ccccc1` returned an ED in the data set listed under Cavia porcellus [5] of 2.8 µg/mL. Moreover, the half-life in data set [2] came out at 16.8 min.

Regarding `O=C(Cc1ccc(O)c(CN2CCC(N3CCCCC3)CC2)c1)OCC1COc2ccccc2O1` (configuration not stated), in data set [7], the DC is 9.6. The same compound yielded an ED in the data set filed under Cavia porcellus [9] of 8.3 µg/mL. In data set [2], the half-life was < 1 min.

As to `O=C(Cc1ccc(CN2CCCC2)cc1)OCC1COc2ccccc2O1` (configuration not stated), the DC in data set [7] was 22.1. Also, the ED in the data set filed under Cavia porcellus [5] worked out at 10 µg/mL. The half-life in data set [2] was < 1 min.

In the data set filed under Cavia porcellus [10], `O=C(Cc1cc(CN2CCCC2)c(O)c(CN2CCCC2)c1)OCC1CCCCO1` (configuration not stated) registered an ED of 20 µg/mL. This compound also came in with a half-life in [2] of 3.3 min.

In data set [7], `O=C(Cc1cc(CN2CCCC2)c(O)c(CN2CCCC2)c1)OCC1COc2ccccc2O1` (configuration not stated) returned a DC of 2.62. Further, the values for the ED50 in the data set with Canis familiaris [11] and in the data set with Canis familiaris [12] were 4.8 mg/kg and 14 mg/kg, respectively. The compound also had an ED in the data set filed under Cavia porcellus [4] of 7.3 µg/mL. The compound also gave a half-life in data set [2] of 7.1 min.

On to `O=C(Cc1cc(CN2CCCC2)c(O)c(CN2CCCC2)c1)OCCc1ccsc1`, for which the ED in the data set filed under Cavia porcellus [5] is 6.2 µg/mL. Also, the half-life in data set [2] amounted to 34.8 min.

The compound `O=C(Cc1cc(CN2CCCC2)c(O)c(CN2CCCC2)c1)OCC1CCc2ccccc2C1` (configuration not stated) came in with an ED in the data set filed under Cavia porcellus [13] of 6 µg/mL. Also, in [2], the half-life turned out to be 2.3 min.

In turn, `O=C(Cc1cc(CN2CCCC2)c(O)c(CN2CCCC2)c1)OCCc1cccs1` showed an ED in the data set listed under Cavia porcellus [5] of 3 µg/mL. Further, the half-life in [2] was 35.9 min.

For the compound `O=C(Cc1cc(CN2CCCC2)c(O)c(CN2CCCC2)c1)OCc1ccc2c(c1)OCO2`, the ED in the data set filed under Cavia porcellus [14] is 10.7 µg/mL. Further, in data set [2], the half-life turned out to be 9.2 min.

In turn, `O=C(Cc1cc(CN2CCCC2)c(O)c(CN2CCCC2)c1)OCc1c(F)c(F)c(F)c(F)c1F` gave an ED in the data set listed under Cavia porcellus [5] of 7.5 µg/mL. In [2], this compound showed a half-life of 11 min.

The compound `O=C(Cc1cccc(CN2CCCC2)c1)OCC1COc2ccccc2O1` (configuration not stated) yielded a DC in data set [7] of 39.5. The ED in the data set listed under Cavia porcellus [15] worked out at 6.9 µg/mL. Besides, the half-life in data set [2] was < 1 min.

Regarding `COc1ccc2c(COC(=O)Cc3cc(CN4CCCC4)c(O)c(CN4CCCC4)c3)cc(=O)oc2c1`, the ED in the data set listed under Cavia porcellus [9] came to 11.7 µg/mL.

In the case of `O=C(Cc1cc(CN2CCCC2)c(O)c(CN2CCCC2)c1)OCc1cccs1`, in data set [7], the DC stood at 0.73. The median effective dose (ED50) in the data set with Canis familiaris [11] turned out to be 3.8 mg/kg; in the data set with Canis familiaris [12] it was 10.5 mg/kg. The compound also came in with an ED in the data set listed under Cavia porcellus [5] of 5.5 µg/mL. In [2], this compound displayed a half-life of 3.5 min.

In turn, `CCN(CC)CC(=O)Nc1c(C)cccc1C` [LIDOCAINE] had a DC in data set [7] of 19.2. Also, the 50% effective dose (ED50) worked out at 8.8 mg/kg with Canis familiaris [11] and 37.5 mg/kg in the data set with Canis familiaris [12].

Broadly, the half-life is the time needed for the level to fall by half in the phase considered. A higher half-life goes with slow decline. A word on the ED50: it is the dose at which the effect has come halfway, by size or by number of responders. Higher therefore signals weaker potency.
